Legend:
Format in all cases: functional
Pichia kudriavzevii [1] = assay: Antimicrobial activity against Candida krusei C117 isolate at 50 ug/ml after 24 hrs
In short: (§1)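 Percent growth inhibition in 96-well microplates. Compound stocks in DMSO (≤2%) were diluted in RPMI-1640 to final 100–6.25 µg/mL, and 100 µL inoculum was added (final 200 µL). Controls were a growth well (inoculum with matching DMSO, no compound) and a sterility well (no inoculum). Inhibition was calculated against growth and sterility wells.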

Candida parapsilosis [2] = assay: Antimicrobial activity against Candida parapsilosis C124 isolate at 50 ug/ml after 24 hrs; conditions: Lodderomyces parapsilosis; in short: as §1
Candida albicans [3] = assay: Antimicrobial activity against Candida albicans C129 isolate at 6.25 ug/ml after 24 hrs
In short: (§2)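 Growth-inhibition microplate test. Strains are grown on Sabouraud-chloramphenicol agar for 48 h at 30 °C, and inoculum is added to RPMI-1640 containing compound at a final 100–6.25, with DMSO ≤2%. Each strain has a growth control (same DMSO, no compound) and a sterility control.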

Pichia kudriavzevii [4] = assay: Antimicrobial activity against Candida krusei C117 isolate at 100 ug/ml after 24 hrs; in short: as §1
Candida albicans [5] = assay: Antimicrobial activity against Candida albicans C130 isolate at 12.5 ug/ml after 24 hrs; in short: as §2
Candida albicans [6] = assay: Antimicrobial activity against Candida albicans C127 isolate at 50 ug/ml after 24 hrs; conditions: C127, 24 h; in short: as §2
Candida albicans [7] = assay: Antimicrobial activity against Candida albicans C126 isolate at 6.25 ug/ml after 24 hrs; in short: as §2
Nakaseomyces glabratus [8] = assay: Antimicrobial activity against Candida glabrata C115 isolate at 25 ug/ml after 24 hrs; in short: as §1
Candida tropicalis [9] = assay: Antimicrobial activity against Candida tropicalis C131 isolate at 12.5 ug/ml after 24 hrs; in short: as §1
Candida parapsilosis [10] = assay: Antimicrobial activity against Candida parapsilosis C124 isolate at 25 ug/ml after 24 hrs; conditions: Lodderomyces parapsilosis; in short: as §1
Pichia kudriavzevii [11] = assay: Antimicrobial activity against Candida krusei C117 isolate at 12.5 ug/ml after 24 hrs; in short: as §1
Nakaseomyces glabratus [12] = assay: Antimicrobial activity against Candida glabrata C115 isolate at 100 ug/ml after 24 hrs; in short: as §2
Candida albicans [13] = assay: Antimicrobial activity against Candida albicans C126 isolate at 100 ug/ml after 24 hrs; in short: as §2
Candida albicans [14] = assay: Antimicrobial activity against Candida albicans C128 isolate at 12.5 ug/ml after 24 hrs; in short: as §2
Candida albicans [15] = assay: Antimicrobial activity against Candida albicans C130 isolate at 25 ug/ml after 24 hrs; in short: as §2
Candida albicans [16] = assay: Antimicrobial activity against Candida albicans C129 isolate at 25 ug/ml after 24 hrs; in short: as §2
Candida albicans [17] = assay: Antimicrobial activity against Candida albicans C127 isolate at 25 ug/ml after 24 hrs; conditions: C127, 24 h; in short: as §2
Candida albicans [18] = assay: Antimicrobial activity against Candida albicans C127 isolate at 12.5 ug/ml after 24 hrs; conditions: C127, 24 h; in short: as §2
Candida albicans [19] = assay: Antimicrobial activity against Candida albicans C129 isolate at 12.5 ug/ml after 24 hrs; in short: as §2
Candida parapsilosis [20] = assay: Antimicrobial activity against Candida parapsilosis C124 isolate at 6.25 ug/ml after 24 hrs; conditions: Lodderomyces parapsilosis; in short: as §1
Candida albicans [21] = assay: Antimicrobial activity against Candida albicans C130 isolate at 6.25 ug/ml after 24 hrs; in short: as §2
Candida albicans [22] = assay: Antimicrobial activity against Candida albicans C129 isolate at 50 ug/ml after 24 hrs; in short: as §2
Candida albicans [23] = assay: Antimicrobial activity against Candida albicans C126 isolate at 50 ug/ml after 24 hrs; in short: as §2
Candida albicans [24] = assay: Antimicrobial activity against Candida albicans C127 isolate at 6.25 ug/ml after 24 hrs; conditions: C127, 24 h; in short: as §2
Candida parapsilosis [25] = assay: Antimicrobial activity against Candida parapsilosis C124 isolate at 100 ug/ml after 24 hrs; conditions: Lodderomyces parapsilosis; in short: as §1
Candida tropicalis [26] = assay: Antimicrobial activity against Candida tropicalis C131 isolate at 50 ug/ml after 24 hrs; in short: as §1
Nakaseomyces glabratus [27] = assay: Antimicrobial activity against Candida glabrata C115 isolate at 6.25 ug/ml after 24 hrs; in short: as §1

Cc1cc(-c2ccncc2)nc2ccccc12
inhibition at 50 µg/mL (Pichia kudriavzevii [1]): 3%
inhibition at 50 µg/mL (Candida parapsilosis [2]): 5%
inhibition at 6.25 µg/mL (Candida albicans [3]): 0%
inhibition at 100 µg/mL (Pichia kudriavzevii [4]): 66%
inhibition at 12.5 µg/mL (Candida albicans [5]): 2%
inhibition at 50 µg/mL (Candida albicans [6]): 65%
inhibition at 6.25 µg/mL (Candida albicans [7]): 0%
inhibition at 25 µg/mL (Nakaseomyces glabratus [8]): 4%
inhibition at 12.5 µg/mL (Candida tropicalis [9]): 54%
inhibition at 25 µg/mL (Candida parapsilosis [10]): 0%
inhibition at 12.5 µg/mL (Pichia kudriavzevii [11]): 0%
inhibition at 100 µg/mL (Nakaseomyces glabratus [12]): 75%
inhibition at 100 µg/mL (Candida albicans [13]): 69%
inhibition at 12.5 µg/mL (Candida albicans [14]): 0%
inhibition at 25 µg/mL (Candida albicans [15]): 48%
inhibition at 25 µg/mL (Candida albicans [16]): 50%
inhibition at 25 µg/mL (Candida albicans [17]): 0%
inhibition at 12.5 µg/mL (Candida albicans [18]): 0%
inhibition at 12.5 µg/mL (Candida albicans [19]): 3%
inhibition at 6.25 µg/mL (Candida parapsilosis [20]): 0%
inhibition at 6.25 µg/mL (Candida albicans [21]): 0%
inhibition at 50 µg/mL (Candida albicans [22]): 82%
inhibition at 50 µg/mL (Candida albicans [23]): 32%
inhibition at 6.25 µg/mL (Candida albicans [24]): 0%
inhibition at 100 µg/mL (Candida parapsilosis [25]): 55%
inhibition at 50 µg/mL (Candida tropicalis [26]): 75%
inhibition at 6.25 µg/mL (Nakaseomyces glabratus [27]): 0%

c1ccc2nc(-c3ccncc3)ccc2c1
inhibition at 50 µg/mL (Pichia kudriavzevii [1]): 3%
inhibition at 50 µg/mL (Candida parapsilosis [2]): 5%
inhibition at 6.25 µg/mL (Candida albicans [3]): 0%
inhibition at 100 µg/mL (Pichia kudriavzevii [4]): 66%
inhibition at 12.5 µg/mL (Candida albicans [5]): 2%
inhibition at 50 µg/mL (Candida albicans [6]): 65%
inhibition at 6.25 µg/mL (Candida albicans [7]): 0%
inhibition at 25 µg/mL (Nakaseomyces glabratus [8]): 4%
inhibition at 12.5 µg/mL (Candida tropicalis [9]): 54%
inhibition at 25 µg/mL (Candida parapsilosis [10]): 0%
inhibition at 12.5 µg/mL (Pichia kudriavzevii [11]): 0%
inhibition at 100 µg/mL (Nakaseomyces glabratus [12]): 75%
inhibition at 100 µg/mL (Candida albicans [13]): 69%
inhibition at 12.5 µg/mL (Candida albicans [14]): 0%
inhibition at 25 µg/mL (Candida albicans [15]): 48%
inhibition at 25 µg/mL (Candida albicans [16]): 50%
inhibition at 25 µg/mL (Candida albicans [17]): 0%
inhibition at 12.5 µg/mL (Candida albicans [18]): 0%
inhibition at 12.5 µg/mL (Candida albicans [19]): 3%
inhibition at 6.25 µg/mL (Candida parapsilosis [20]): 0%
inhibition at 6.25 µg/mL (Candida albicans [21]): 0%
inhibition at 50 µg/mL (Candida albicans [22]): 82%
inhibition at 50 µg/mL (Candida albicans [23]): 32%
inhibition at 6.25 µg/mL (Candida albicans [24]): 0%
inhibition at 100 µg/mL (Candida parapsilosis [25]): 55%
inhibition at 50 µg/mL (Candida tropicalis [26]): 75%
inhibition at 6.25 µg/mL (Nakaseomyces glabratus [27]): 0%
